# ChEMBL document CHEMBL4321818, “Anti-biofilm Agents against Pseudomonas aeruginosa: A Structure-Activity Relationship Study of C-Glycosidic LecB Inhibitors” (J Med Chem, 2019)
# pIC50: −log10 of the molar value. Activity calls are given as the source filed them. No cut-off for these calls is given here.
# Legend:
# [1] = target: T1, Fucose-binding lectin PA-IIL (Pseudomonas aeruginosa (strain ATCC 15692 / DSM 22644 / CIP 104116 / JCM14847 / LMG 12228 / 1C / PRS 101 / PAO1), UniProt Q9HYN5); assay: Inhibition of N-(fluorescein-5-yl)-N'-(alpha-L-fucopyranosyl ethylen)thiocarbamide binding to Pseudomonas aeruginosa PAO1 LecB incubated for 22 to 24 hrs by fluorescence polarization assay
# Target sequence in this assay (Q9HYN5 whole entry): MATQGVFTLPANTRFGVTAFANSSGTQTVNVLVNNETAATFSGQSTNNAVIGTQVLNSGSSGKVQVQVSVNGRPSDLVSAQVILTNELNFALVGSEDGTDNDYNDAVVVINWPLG
# [2] = target: T1, Fucose-binding lectin PA-IIL; assay: Inhibition of N-(fluorescein-5-yl)-N'-(alpha-L-fucopyranosyl ethylen)thiocarbamide binding to Pseudomonas aeruginosa PA14 LecB incubated for 22 to 24 hrs by fluorescence polarization assay
# Target sequence in this assay (Q9HYN5 1-115): as the sequence (Q9HYN5 whole entry) above
# [3] = Protein binding in CD1 mouse plasma after 2 hrs by HPLC analysis relative to control; format: ADME, cell-free; details: for fraction unbound at 2 h: CD1, mouse, read-out: PPB; for PPB: mouse, 2 h
# In short: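 Rapid equilibrium dialysis with compound at 100 µM final in pooled CD-1 mouse plasma, naproxen as control. Incubated 37 °C for 2 h at 800 rpm. Samples matrix-matched, extracted with cold MeCN/H2O (90:10) containing caffeine internal standard, and quantified by HPLC-MS/MS. %free = buffer/plasma chamber concentration × 100; %bound = 100 − %free.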
# [4] = Half life in CD1 mouse plasma at 10 mg/kg, po or ip after 24 hrs; format: ADME, organism-based
# [5] = system: HepG2; assay: Cytotoxicity against human HepG2 cells assessed as cell viability at 100 uM after 24 hrs by MTT assay relative to control; format: cell-based; details: hepg2, 24 h
# In short: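 Hep G2 cells in DMEM + 10% FCS were grown to 75% confluency, then exposed to compound (0.01–100 µM, 0.1% DMSO final) for 24 h at 37 °C, 5% CO2. MTT was added at 1 mg/mL final for 3 h and solubilised in 0.04 M HCl/2-propanol; A560 read with 670 nm reference. Normalised (A−B)/(C−B) to 0.5% Triton X-100 and vehicle controls; SD of ≥3 assays.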
# [6] = Stability in mouse plasma at 25 uM measured up to 120 mins by HPLC-MS analysis; format: ADME, cell-free; details: 2 h
# In short: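 Compound from DMSO added to mouse plasma (pH 7.4, 37 °C) at 25 µM final. Incubated 0, 15, 30, 60, 90 and 120 min at 37 °C. Aliquots extracted with methanol containing internal standard and analyzed by HPLC-MS, normalized to internal standard and time 0. Procaine and propoxycaine served as unstable controls, procainamide (250 µM) as stable control. At least three independent repeats.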
# [7] = system: Pseudomonas aeruginosa; assay: Antibiofilm activity against Pseudomonas aeruginosa PA14 transfected with pMP7605 plasmid at 100 uM after 48 hrs by fluorescence based confocal light microscopic analysis relative to control; format: functional; details: PA14, 48 h
# In short: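 P. aeruginosa PA14 wild type carrying the mCherry plasmid pMP7605 was grown overnight in LB at 37 °C, then diluted to OD600 0.02 in M63 minimal medium. Compound (100 µM final, from DMSO stock) was added and cultures incubated 48 h at 30 °C. Biofilm biomass was quantified by confocal laser scanning microscopy versus DMSO control; means ± SD of three independent assays, Student's t test.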
# [8] = system: Pseudomonas aeruginosa; assay: Antibacterial activity against Pseudomonas aeruginosa PA14 transfected with pMP7605 plasmid at 100 uM after 23 hrs by fluorescence based confocal light microscopic analysis; format: functional, organism-based
# [9] = Intrinsic clearance in C57BL/6J mouse liver microsomes at 1 uM preincubated for 10 mins followed by NADPH addition and measured up to 45 mins by LC-MS/MS analysis; format: ADME, Microsome; details: 0.75 h
# In short: (§1)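 Compound at 1 µM in 0.1 M phosphate buffer pH 7.4 with liver microsomes at 0.5 mg/mL. Preincubated 10 min, then started with an NADPH regenerating system. Sampled at 1–45 min at 37 °C and quenched in MeCN with internal standard. Supernatant analyzed by LC-MS/MS. CLint = −slope of ln(peak area ratio) vs time × 1000/protein concentration. CYP marker substrates served as quality control.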
# [10] = Intrinsic clearance in human liver microsomes at 1 uM preincubated for 10 mins followed by NADPH addition and measured up to 45 mins by LC-MS/MS analysis; format: ADME, Microsome; details: 0.75 h; in short: as §1
# [11] = system: HepG2; assay: Cytotoxicity against human HepG2 cells assessed as reduction in cell viability up to 100 uM after 24 hrs by MTT assay; format: cell-based; details: hepg2, 24 h
# In short: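 Hep G2 cells grown in DMEM with 10% heat-inactivated FCS at 37 °C, 5% CO2, seeded and grown to 75% confluency. Exposed to 0.01–100 µM compound (DMSO stock diluted in PBS, final DMSO 0.1%) for 24 h. Washed, then MTT at 1 mg/mL final for 3 h. Solubilized in 0.04 M HCl/2-propanol, read at 560 nm with 670 nm reference. Normalized as (A−B)/(C−B), with B the Triton X-100 (0.5%) control and C the vehicle control. At least three assays.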
# [12] = Solubility of compound in TBS/Ca containing 1% DMSO at 1 mM; details: 1000 µM
smiles,measurement,setting,value
C[C@@H]1O[C@H](CNC(=O)c2cc3ccccc3o2)[C@@H](O)[C@H](O)[C@@H]1O,pIC50,[1],4.99
same,pIC50,[2],5.62
CO[C@H]1O[C@H](CNS(=O)(=O)c2cccs2)[C@@H](O)[C@H](O)[C@@H]1O,fraction unbound at 2 h,[3],0.3 to 0.4
C[C@@H]1O[C@H](CNS(=O)(=O)c2ccc(/C=C\c3ccccc3)s2)[C@@H](O)[C@H](O)[C@@H]1O,pIC50,[1],5.63
same,pIC50,[2],6.36
Cc1cc(C)c(S(=O)(=O)NC[C@H]2O[C@@H](C)[C@@H](O)[C@@H](O)[C@@H]2O)c(C)c1,PPB,[3],73%
same,half-life,[4],17 min
C[C@@H]1O[C@H](CNS(=O)(=O)c2ccc(C#Cc3ccccc3)s2)[C@@H](O)[C@H](O)[C@@H]1O,Activity,[5],64%
same,Stability,[6],Stable
same,inhibition at 100 µM,[7],> 90%
same,Activity,[8],inactive
same,fraction unbound at 2 h,[3],0.3 to 0.4
same,Intrinsic clearance (CLint),[9],< 10 µL/min/mg
same,Intrinsic clearance (CLint),[10],< 10 µL/min/mg
Cc1ccc(S(=O)(=O)NC[C@H]2O[C@@H](C)[C@@H](O)[C@@H](O)[C@@H]2O)s1,pIC50,[1],5.45
same,Activity,[11],Non-Toxic
same,Stability,[6],Stable
same,fraction unbound at 2 h,[3],0.3 to 0.4
same,Intrinsic clearance (CLint),[9],10 µL/min/mg
same,pIC50,[2],6.25
same,Intrinsic clearance (CLint),[10],< 10 µL/min/mg
Cc1ccc(C#Cc2ccc(S(=O)(=O)NC[C@H]3O[C@@H](C)[C@@H](O)[C@@H](O)[C@@H]3O)s2)cc1,pIC50,[1],5.76
same,pIC50,[2],6.46
C[C@@H]1O[C@H](CNS(=O)(=O)c2ccsc2)[C@@H](O)[C@H](O)[C@@H]1O,pIC50,[1],5.73
same,pIC50,[2],6.23
C[C@@H]1O[C@H](CNS(=O)(=O)c2cccs2)[C@@H](O)[C@H](O)[C@@H]1O,PPB,[3],81%
same,half-life,[4],34 min
C[C@@H]1O[C@H](CNC(=O)c2ccc(-c3ccccc3)s2)[C@@H](O)[C@H](O)[C@@H]1O,solubility,[12],Insoluble
COc1ccc(C#Cc2ccc(S(=O)(=O)NC[C@H]3O[C@@H](C)[C@@H](O)[C@@H](O)[C@@H]3O)s2)cc1,pIC50,[1],5.76
same,pIC50,[2],6.55
C[C@@H]1O[C@H](CNS(=O)(=O)c2ccc(Br)s2)[C@@H](O)[C@H](O)[C@@H]1O,pIC50,[1],5.48
same,pIC50,[2],6.24
C[C@@H]1O[C@H](CNS(=O)(=O)c2ccco2)[C@@H](O)[C@H](O)[C@@H]1O,pIC50,[1],5.50
same,pIC50,[2],6.34
Cc1oncc1S(=O)(=O)NC[C@H]1O[C@@H](C)[C@@H](O)[C@@H](O)[C@@H]1O,Activity,[11],Non-Toxic
same,Stability,[6],Stable
same,fraction unbound at 2 h,[3],0.3 to 0.4
same,Intrinsic clearance (CLint),[9],< 10 µL/min/mg
same,Intrinsic clearance (CLint),[10],< 10 µL/min/mg
CO[C@H]1O[C@H](CNS(=O)(=O)c2c(C)cc(C)cc2C)[C@@H](O)[C@H](O)[C@@H]1O,fraction unbound at 2 h,[3],0.3 to 0.4
Cc1ccccc1C#Cc1ccc(S(=O)(=O)NC[C@H]2O[C@@H](C)[C@@H](O)[C@@H](O)[C@@H]2O)s1,pIC50,[1],5.79
same,pIC50,[2],6.57
Cc1ccsc1S(=O)(=O)NC[C@H]1O[C@@H](C)[C@@H](O)[C@@H](O)[C@@H]1O,pIC50,[1],5.88
same,pIC50,[2],6.70
Cc1cccc(C#Cc2ccc(S(=O)(=O)NC[C@H]3O[C@@H](C)[C@@H](O)[C@@H](O)[C@@H]3O)s2)c1,pIC50,[1],5.76
same,pIC50,[2],6.52
C[C@@H]1O[C@H](CNC(=O)c2ccccc2)[C@@H](O)[C@H](O)[C@@H]1O,pIC50,[1],5.06
same,pIC50,[2],5.45
C[C@@H]1O[C@H](CNS(=O)(=O)c2cc(Cl)c(Cl)s2)[C@@H](O)[C@H](O)[C@@H]1O,Activity,[11],Non-Toxic
same,Stability,[6],Stable
same,Intrinsic clearance (CLint),[9],< 10 µL/min/mg
same,Intrinsic clearance (CLint),[10],< 10 µL/min/mg
Cc1csc(S(=O)(=O)NC[C@H]2O[C@@H](C)[C@@H](O)[C@@H](O)[C@@H]2O)c1,pIC50,[1],5.59
same,pIC50,[2],6.49
C[C@@H]1O[C@H](CNS(=O)(=O)c2ccn(C)n2)[C@@H](O)[C@H](O)[C@@H]1O,pIC50,[1],5.15
same,pIC50,[2],6.14
Cc1cc(S(=O)(=O)NC[C@H]2O[C@@H](C)[C@@H](O)[C@@H](O)[C@@H]2O)c(C(F)(F)F)o1,pIC50,[1],5.46
same,pIC50,[2],6.34
CCc1ccc(S(=O)(=O)NC[C@H]2O[C@@H](C)[C@@H](O)[C@@H](O)[C@@H]2O)s1,pIC50,[1],5.40
same,pIC50,[2],6.42
C[C@@H]1O[C@H](CNS(=O)(=O)c2ccc(C#CCCc3ccccc3)s2)[C@@H](O)[C@H](O)[C@@H]1O,pIC50,[1],5.50
same,pIC50,[2],6.40
Cc1cc(S(=O)(=O)NC[C@H]2O[C@@H](C)[C@@H](O)[C@@H](O)[C@@H]2O)c(C)s1,Activity,[11],Non-Toxic
same,Stability,[6],Stable
same,inhibition at 100 µM,[7],> 80%
same,Activity,[8],inactive
same,fraction unbound at 2 h,[3],0.3 to 0.4
same,Intrinsic clearance (CLint),[9],< 10 µL/min/mg
same,Intrinsic clearance (CLint),[10],< 10 µL/min/mg
